Source: ChEMBL document CHEMBL1933002, “Development and characterization of improved β-lactone-based anti-virulence drugs targeting ClpP” (Bioorg Med Chem, 2012)
The source made the active and inactive calls. The rule behind the calls is not given here.

Experiments:
[1] = target: T1, ATP-dependent Clp protease proteolytic subunit (Staphylococcus aureus (strain NCTC 8325)) (UniProt Q2G036); test: Inhibition of recombinant Staphylococcus aureus NCTC 8325 peptidase activity of clpP expressed in Escherichia coli BL21 at 200 to 800 uM after 10 mins using SLY-AMC as substrate by fluorescence assay
T1 sequence (whole entry): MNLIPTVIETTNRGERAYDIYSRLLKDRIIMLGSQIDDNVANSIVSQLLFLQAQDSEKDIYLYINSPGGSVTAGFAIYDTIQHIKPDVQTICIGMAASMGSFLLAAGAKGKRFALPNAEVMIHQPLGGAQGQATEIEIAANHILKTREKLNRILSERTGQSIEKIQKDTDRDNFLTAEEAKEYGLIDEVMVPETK
In short: (§1)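 Recombinant S. aureus ClpP (Strep-tag purified from E. coli BL21), 2 µg, preincubated 10 min at room temperature with lactone or DMSO in 50 mM MES, 100 mM KCl, pH 7.0. SLY-AMC added at 0.2 mM final, 2% DMSO final. Fluorescence read at ex 340/em 450 nm. At least triplicates; EC50 from curve fitting.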

[2] = test system: Staphylococcus aureus; test: Antivirulence activity against Staphylococcus aureus NCTC 8325-4 in sheep RBC assessed as inhibition of hemolysis in blood agar plate by measuring hemolysin level after overnight incubation by serial dilution agar plate assay; format: functional, organism-based
In short: (§2)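 S. aureus NCTC 8325 inoculated onto 5.5 mm card discs on 5% sheep blood agar plates, together with serial dilutions of β-lactone in DMSO, and incubated overnight at 37 °C. Hemolysis zones were measured and normalized to the DMSO control. Compound stocks were kept in DMSO at -20 °C.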

[3] = test system: Staphylococcus aureus; test: Antivirulence activity against Staphylococcus aureus NCTC 8325 in sheep RBC assessed as inhibition of hemolysis in blood agar plate at 100 uM by measuring hemolysin level after overnight incubation by serial dilution agar plate assay
[4] = target: T2, ATP-dependent Clp protease proteolytic subunit (Staphylococcus aureus (strain NCTC 8325), UniProt Q2G036); test: Inhibition of recombinant Staphylococcus aureus NCTC 8325 peptidase activity of clpP expressed in Escherichia coli BL21 after 10 mins using SLY-AMC as substrate by fluorescence assay; in short: as §1
T2 sequence (Q2G036 whole entry): T1 sequence (whole entry)

[5] = test system: Staphylococcus aureus; test: Antivirulence activity against Staphylococcus aureus NCTC 8325-4 in sheep RBC assessed as inhibition of hemolysis in agar plate by measuring hemolysin level after overnight incubation by serial dilution agar plate assay; format: functional, organism-based; in short: as §2
[6] = test system: HaCaT; test: Cytotoxicity against human HaCaT cells assessed as cell viability after 24 hrs by MTT assay; format: cell-based
In short: (§3)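 MTT read-out after 24 h exposure. NIH3T3 grown in DMEM (4 mM glutamine) + 10% FCS and plated at 1.5×10^3/well; HaCat grown in calcium-free DMEM (2 mM glutamine) + 10% dialyzed FCS and plated at 4.5×10^3/well. Cells cultured 24 h to 30-40% confluence. Lactones diluted 1:100 from DMSO stocks into fresh medium. MTT added for 2 h, formazan dissolved in DMSO, OD 570 nm minus 630 nm.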

[7] = test system: NIH3T3; test: Cytotoxicity against mouse NIH/3T3 cells assessed as cell viability after 24 hrs by MTT assay; format: cell-based; details: NIH3T3, 24 h; in short: as §3
[8] = target: T1, ATP-dependent Clp protease proteolytic subunit (Staphylococcus aureus (strain NCTC 8325)); test: Displacement of U1P from clpP in live Staphylococcus aureus NCTC 8325 cells after 1 hr using rhodamine-azide by SDS PAGE fluorescence analysis
[9] = test system: Staphylococcus aureus; test: Antivirulence activity against Staphylococcus aureus NCTC 8325-4 in sheep RBC assessed as inhibition of hemolysis in liquid medium by measuring hemolysin level after overnight incubation by spent culture supernatant assay
[10] = target: T1, ATP-dependent Clp protease proteolytic subunit (Staphylococcus aureus (strain NCTC 8325)); test: Inhibition of recombinant Staphylococcus aureus NCTC 8325 peptidase activity of clpP expressed in Escherichia coli BL21 at 10 to 40 uM after 10 mins using SLY-AMC as substrate by fluorescence assay; in short: as §1
[11] = test system: Staphylococcus aureus; test: Growth inhibition of Staphylococcus aureus NCTC 8325 at 1 mM after 9 hrs; format: functional, organism-based
In short: (§4)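 Overnight cultures diluted 1:100 in LB (P. aeruginosa, E. coli) or BHB (S. aureus, S. epidermidis, E. faecalis). 100 µL treated with 1 µL of 100 mM lactone stock or DMSO control. Shaken in 96-well plates for 9 h at 37 °C, then OD600 read. Triplicates.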

[12] = test system: Staphylococcus epidermidis; test: Growth inhibition of Staphylococcus epidermidis RP62A at 1 mM after 9 hrs; format: functional; in short: as §4
[13] = test system: Pseudomonas aeruginosa; test: Growth inhibition of Pseudomonas aeruginosa PAO1 at 1 mM after 9 hrs; format: functional, organism-based; in short: as §4
[14] = test system: Enterococcus faecalis; test: Growth inhibition of Enterococcus faecalis OG1RF at 1 mM after 9 hrs; format: functional; in short: as §4
[15] = test system: Escherichia coli; test: Growth inhibition of Escherichia coli K-12 at 1 mM after 9 hrs; format: functional, organism-based; in short: as §4
[16] = Cytotoxicity against mouse NIH/3T3 cells assessed as cell viability at 200 to 1000 uM after 24 hrs by MTT assay; format: cell-based, NIH3T3; details: read-out: Activity
In short: (§5)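 NIH3T3 cells in DMEM (4 mM glutamine) + 10% FCS, plated at 1.5×10^3/well and cultured 24 h to 30-40% confluence. Lactones diluted 1:100 from DMSO stocks into fresh medium; cells exposed 24 h. MTT (5 mg/ml stock) added for 2 h, cells lysed in DMSO, OD at 570 nm with 630 nm background subtraction.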

[17] = test system: NIH3T3; test: Cytotoxicity against mouse NIH/3T3 cells assessed as cell viability up to 1 mM after 24 hrs by MTT assay; format: cell-based; details: nih3t3, 24 h; in short: as §5
[18] = test system: Staphylococcus aureus; test: Antivirulence activity against Staphylococcus aureus NCTC 8325-4 in sheep RBC assessed as inhibition of hemolysis in liquid medium by measuring hemolysin level at 100 uM after overnight incubation by spent culture supernatant assay relative to control

For C=CCCCCCCCC[C@H]1OC(=O)[C@@H]1CCCCCCCCCNC(=O)OC(C)(C)C (racemic), the inhibition [1] was “inactive”, the Activity [2] was “inactive” and the Activity [3] was “inactive”.
C=CCCCCCCC[C@H]1C(=O)O[C@@H]1CCc1cccnc1 (racemic) showed an EC50 [4] of 4.5 µM, an ED50 [5] of 15 nmol and an EC50 [6] of 75 µM. The EC50 [7] was 50 µM, the Activity [8] was “Active” and the EC50 [9] was 43 µM.
With CCCCCCCCCCCC[C@H]1C(=O)O[C@@H]1CCc1ccccc1 (racemic) the inhibition [1] was “inactive”, the Activity [2] was “inactive” and the Activity [3] was “inactive”.
Compound C=CCCCCCCC[C@H]1C(=O)O[C@@H]1CCc1ccccc1 (racemic) has an inhibition [10] of 30%, an EC50 [4] of 3.4 µM and an ED50 [5] of 7 nmol. For the same compound, the “growth inhibition (GI)” value [11] was “inactive”, the “growth inhibition (GI)” value [12] was “inactive” and the “growth inhibition (GI)” value [13] was “inactive”. For the same compound, the “growth inhibition (GI)” value [14] was “inactive”, the “growth inhibition (GI)” value [15] was “inactive” and the viability at 24 h, up to 1000 µM [16] was 80%. For the same compound, the Activity [17] was “Non-toxic”, the EC50 [6] was 91 µM and the Activity [8] was “Active”. The EC50 [9] was 11 µM.
In the case of C=CCCCCCCC[C@H]1C(=O)O[C@@H]1CCCCCNC(=O)c1ccc(N(C)C)cc1 (racemic), the inhibition [10] is reported as 70%, the EC50 [4] is reported as 5.4 µM and the Activity [2] is reported as “inactive”. For the same compound, the Activity [8] was “Active” and the inhibition at 100 µM [18] was 20%.
In the case of C=CCCCCCCC[C@H]1C(=O)O[C@@H]1CCCCCCCCCCCNC(=O)OC(C)(C)C (racemic), the inhibition [1] is reported as “inactive”, the Activity [2] is reported as “inactive” and the Activity [3] is reported as “inactive”.
